From publication PMC8116641 (Archives of Virology, 2021)
Entries after “also recorded” stand apart in the source; their conditions may differ. Like-named read-outs stand apart in the source and are kept apart here.

How the values were obtained:
[1] = Cytotoxicity assay, microtetrazolium test; assay type: cell-based; details: dog, MDCK cells
How it was run: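 MDCK cells were exposed for 48 h at 36°C in 5% CO2 to threefold serial dilutions of test compound in MEM, in triplicate. After two PBS washes, cells were incubated for 1 h with MTT ([…] in PBS). The formazan was dissolved in DMSO and OD was read at 535 nm. OD was plotted against concentration to calculate CC50.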

[2] = tested on: influenza A virus A/Puerto Rico/8/34 (H1N1) (PR8 (H1N1)); assay: microbe, parasite or virus in culture; assay type: cell-based; details: for IC50: Influenza A virus, H1N1|PR8, MDCK, read-out: IC50 (50% virus-inhibiting concentration)
[3] = tested on: influenza A virus A/California/07/09 (H1N1)pdm09 (Cal (H1N1)pdm09); assay: microbe, parasite or virus in culture; assay type: cell-based; details: for IC50: read-out: IC50 (50% inhibitory concentration)
[4] = tested on: influenza A virus A/Aichi/2/68 (H3N2) (Aichi (H3N2)); assay: microbe, parasite or virus in culture; assay type: cell-based; details: for IC50: read-out: IC50 (50% inhibitory concentration)
[5] = tested on: influenza A viruses (H1, H1pdm09, and H3 subtypes); assay: microbe, parasite or virus in culture; assay type: cell-based; details: read-out: IC50 value (depending on the virus)
[6] = tested on: influenza A virus PR8 (H1N1); assay type: cell-based
[7] = target: receptor-binding activity of viral HA of influenza A virus PR8 (H1N1) (Influenza A virus, UniProt P03452); assay type: biochemical
receptor-binding activity of viral HA of influenza A virus PR8 (H1N1), sequence (P03452 18-343 limits assumed): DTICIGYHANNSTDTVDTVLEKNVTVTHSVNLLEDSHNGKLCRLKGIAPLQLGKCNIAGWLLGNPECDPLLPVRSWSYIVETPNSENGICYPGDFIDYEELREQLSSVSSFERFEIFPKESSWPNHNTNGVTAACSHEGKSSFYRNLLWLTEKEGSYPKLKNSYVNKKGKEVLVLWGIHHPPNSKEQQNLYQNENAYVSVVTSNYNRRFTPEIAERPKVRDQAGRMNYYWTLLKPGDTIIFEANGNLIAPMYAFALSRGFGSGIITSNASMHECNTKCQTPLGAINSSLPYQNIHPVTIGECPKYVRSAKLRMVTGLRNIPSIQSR
receptor-binding activity of viral HA of influenza A virus PR8 (H1N1), sequence (P03452 344-565 limits assumed): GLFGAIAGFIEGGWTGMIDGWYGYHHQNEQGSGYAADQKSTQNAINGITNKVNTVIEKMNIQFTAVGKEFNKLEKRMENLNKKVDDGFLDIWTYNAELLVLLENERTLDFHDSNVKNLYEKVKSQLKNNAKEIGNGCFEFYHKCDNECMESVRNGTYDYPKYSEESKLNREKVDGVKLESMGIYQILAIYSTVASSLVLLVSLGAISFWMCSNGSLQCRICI

| SMILES | CC50 at 48 h [1] [µM] | SI (selectivity index, CC50/IC50) [2] | IC50 [2] [µM] | further results |
| --- | --- | --- | --- | --- |
| CC1(C)[C@H]2CC[C@]1(C)[C@H](OC(=O)C[N+](C)(C)C)C2.[I-] [10a, N,N,N-Trimethyl-2-oxo-2-((1S,2R,4S)-1,7,7-trimethylbicyclo[2.2.1]heptan-2-yloxy)ethanaminium iodide] | 1310 ± 126 | 546 | 2.4 ± 0.4 | SI (selectivity index, CC50/IC50) [3]: 78; IC50 ([3]; Influenza A virus, H1N1, MDCK): 16.9 µM; IC50 [3]: 16.8 ± 3.1 µM; SI (selectivity index, CC50/IC50) [4]: 142; IC50 [4]: 9.2 ± 1.3 µM; IC50 [5]: 2.4 to 16.8 µM; Infectious activity of the virus when compound is added late [6]: not statistically different from the control values; Time of addition at which the compound is most effective [6]: most effective when added at the early stages of the viral life cycle; also recorded: most effective when added within 0–2 hours after infection; Effect on hemagglutination titer of the virus [7]: did not change this value |
| CC1(C)[C@H]2CC[C@]1(C)[C@H](OC(=O)CCC[N+](C)(C)C)C2 [10c, N,N,N-Trimethyl-4-oxo-4-((1S,2R,4S)-1,7,7-trimethylbicyclo[2.2.1]heptan-2-yloxy)butan-1-aminium iodide] | 264 ± 15 |  | > 117 |  |
| CC[N+](C)(CC)CC(=O)O[C@H]1C[C@@H]2CC[C@@]1(C)C2(C)C.[I-] [11a, N,N-Diethyl-N-methyl-2-oxo-2-((1S,2S,4S)-1,7,7-trimethylbicyclo[2.2.1]heptan-2-yloxy)ethanaminium iodide] | 850 ± 38 | 3 | 316 ± 40 |  |
| CC[N+](C)(CC)CCC(=O)O[C@H]1C[C@@H]2CC[C@@]1(C)C2(C)C [11b, N,N-Diethyl-N-methyl-3-oxo-3-((1S,2S,4S)-1,7,7-trimethylbicyclo[2.2.1]heptan-2-yloxy)propan-1-aminium iodide] | 69 ± 6 |  | > 37 |  |
| NC12CC3CC(CC(C3)C1)C2 [Amantadine, reference compound] | 284 ± 21 | 4 | 64.2 ± 4.7 |  |
| CC(N)C1C[C@@H]2CC[C@H]1C2 (stereo partly drawn) [Deitiforine, reference compound] | 1270 ± 81 |  |  |  |
| NC(=O)c1ncn([C@@H]2O[C@H](CO)[C@@H](O)[C@H]2O)n1 [Ribavirin, reference compound] | > 2000 | >81 | 24.6 | SI (selectivity index, CC50/IC50) [3]: 61; IC50 ([3]; Influenza A virus, H1N1, MDCK): 35 ± 4.6 µM; SI (selectivity index, CC50/IC50) [4]: 52; IC50 ([4]; Influenza A virus, H3N2, MDCK): 41 ± 3.9 µM |
| CC(N)C12CC3CC(CC(C3)C1)C2 (stereo not drawn) [Rimantadine, reference compound] | 335 ± 27 | 5 | 67 ± 4.9 |  |
| CC1(C)[C@@H]2CC[C@@]1(C)/C(=N/CC[N+](C)(C)C)C2.[I-] [compound 6, N,N,N-Trimethyl-2-((E)-((1R,4R)-1,7,7-trimethylbicyclo[2.2.1]heptan-2-ylidene)amino)ethanaminium iodide] | > 2100 | > 18 | 115 ± 10 |  |
| CC1(C)[C@@H]2CC[C@@]1(C)/C(=N/CCC[N+](C)(C)C)C2.[I-] [compound 7, N,N,N-Trimethyl-3-((E)-((1R,4R)-1,7,7-trimethylbicyclo[2.2.1]heptan-2-ylidene)amino)propan-1-aminium iodide] | > 1990 | > 14 | 144 ± 12 |  |
